High-throughput results from PubChem BioAssay.
Sampled rows, rich in hits. Any-hit rate of the full collection: about 1.8%.
NR2E3 ag-1 = activates human NR2E3 receptor; Q9Y5X4; CHO-S Gal4-NCOR/VP16-NR2E3 two-hybrid, luciferase; inhibition of corepressor binding, % at 3.98 µM; hit rate 0.35% among 360,000;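 active = inhibition above the mean of all tested compounds plus 3 SD, cut at about 70% in these data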;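 also: 0% = DMSO with NR2E3 transfected cells and 100% = cells lacking NR2E3 construct; higher means lower luciferase signal from less NR2E3 corepressor binding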
Target sequence (Q9Y5X4 whole entry, looked up, the tested form may be a part): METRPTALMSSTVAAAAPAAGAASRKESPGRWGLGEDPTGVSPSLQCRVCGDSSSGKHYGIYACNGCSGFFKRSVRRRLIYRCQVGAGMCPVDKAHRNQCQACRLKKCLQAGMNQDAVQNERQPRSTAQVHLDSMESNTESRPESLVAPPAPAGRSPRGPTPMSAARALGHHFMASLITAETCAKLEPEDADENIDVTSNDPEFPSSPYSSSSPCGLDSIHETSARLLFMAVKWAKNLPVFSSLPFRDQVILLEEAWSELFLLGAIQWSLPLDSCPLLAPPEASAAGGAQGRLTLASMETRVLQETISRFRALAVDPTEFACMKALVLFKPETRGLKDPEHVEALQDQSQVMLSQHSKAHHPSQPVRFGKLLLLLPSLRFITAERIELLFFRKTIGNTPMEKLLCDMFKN
GalR3 antag = antagonists of human GalR3; inhibition, % at 3 µM; hit rate 0.44% among 360,000; HEK293 GalR3-CNG cAMP membrane potential fluorescence; galR3 body fused to GalR1 C-terminus; AID 651719;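 active = inhibition above the screen-wide average plus 3 SD, cut at about 13% in these data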;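 also: forskolin and galanin both at EC90 stimulate the cells; cAMP rise reported by CNG channel membrane potential dye signal; 0% = forskolin plus galanin with DMSO and 100% = forskolin alone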
Target sequence (O60755 1-299 limits assumed): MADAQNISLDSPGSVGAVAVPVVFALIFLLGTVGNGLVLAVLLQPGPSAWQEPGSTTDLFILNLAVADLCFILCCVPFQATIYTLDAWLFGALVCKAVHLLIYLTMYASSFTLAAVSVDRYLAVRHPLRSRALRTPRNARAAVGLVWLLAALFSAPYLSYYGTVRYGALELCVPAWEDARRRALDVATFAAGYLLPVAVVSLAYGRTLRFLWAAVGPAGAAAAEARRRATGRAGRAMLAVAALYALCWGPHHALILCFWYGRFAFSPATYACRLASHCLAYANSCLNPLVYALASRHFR
697 NFkB inh = lowers PMA/ionomycin-induced NF-kB signal in 697 B cells | inhibition, % at 4 µM | hit rate 0.33% among 330,000 | 697 B-cell NF-kB luciferase reporter, 16 h; in the data active = inhibition above about 35%
Jurkat NFkB inh = inhibitors of the PMA/ionomycin-induced NF-kB reporter in Jurkat cells; PMA/ionomycin-induced NF-kB luciferase reporter, luminescence; inhibition, % at 4 µM; hit rate 0.53% among 330,000; AID 435003; in the data active = inhibition above about 50%
Gli-Sufu block = Gli-Sufu pathway antagonism | inhibition, % at 5 µM | Sufu-KO-LIGHT fibroblasts, Gli luciferase reporter luminescence | hit rate 0.74% among 340,000;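 active = inhibition above about 55%, limit read from the data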;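 also: 0% = DMSO-treated cells and 100% = wells with medium but no cells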
NR2E3 ag-2 = agonists of human nuclear receptor NR2E3; inhibition of corepressor binding, % at 4.78 µM; hit rate 0.12% among 320,000; GST-NR2E3/biotin-RetCOR TR-FRET, 1536-well; Q9Y5X4;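 active = percent inhibition above the cutoff of mean plus 3 SD of all tested compounds, set per screening campaign, cut at about 20% in these data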;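 also: 0% = DMSO wells and 100% = biotin wells as full block of FRET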
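Format: 1536-well format; test system: GST-NR2E3 and biotin-RetCOR proteins; read-out basis: percent inhibition of TR-FRET ratio; timing: 5 h incubation at 4 °C; detection: time-resolved FRET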
697 NFkB conf = lowers PMA/ionomycin-induced NF-kB signal in 697 B cells | shares compounds with 697 NFkB inh | 697 B-cell NF-kB luciferase, 16 h | inhibition, % at 4 µM | hit rate 35% among 2,000 | AID 449746; in the data active = inhibition mostly above about 28%, no sharp cut-off; inactive = mostly below about 22%
The depositor's hits bear a star; i = inactive; nt = no result given.

SMILES | NR2E3 ag-1 | GalR3 antag | 697 NFkB inh | Jurkat NFkB inh | Gli-Sufu block | NR2E3 ag-2 | 697 NFkB conf
COC(=O)C1=C(C)N(C)C(=NCc2ccccc2)NC1CCc1ccccc1 (configuration not stated) | nt | -5 | nt | nt | nt | nt | nt
Cc1cc(Oc2ccc(C(C)(C)C)cc2)nc(N2CCOCC2)n1 | -34 | 9 | -7 | -31 | -6 | 0 | nt
Cc1cccc(NC(=O)c2ccc(Cl)c(S(=O)(=O)N3CCCCC3)c2)n1 | -28 | -3 | -9 | -1 | -6 | 2 | nt
CC(C)(C)[C@H]1COC(=O)[C@H](NC(=O)OCC2c3ccccc3-c3ccccc32)C/C=C\C[C@@H](CC(=O)N[C@H](CO)Cc2ccccc2)C(=O)N1 | -16 | -4 | 11 | -4 | 40 | nt | nt
COc1ccc(OCc2cccc(C(=O)Nn3cc([N+](=O)[O-])cn3)c2)cc1 | -97 | -5 | 93* | -11 | -176 | -2 | 83*
COc1ccc(NS(=O)(=O)c2cc(NC(=O)c3cc(=O)c4ccccc4o3)ccc2OC)cc1 | -19 | -5 | 38* | 7 | -4 | 2 | 33*
COC(=O)N(C)C[C@H]1OCc2cn(nn2)CCCC(=O)N([C@H](C)CO)C[C@@H]1C | nt | 7 | nt | nt | nt | nt | nt
O=C1CCCC/C1=C/Nc1cccc(C(F)(F)F)c1 | -38 | -1 | 2 | -19 | -8 | -1 | nt
CCOC(=O)N1CCN(C(=O)Nc2ccc3nc(C)c(C)nc3c2)CC1 | -7 | -2 | 37* | -4 | 3 | 2 | 8
Cc1cc(C(=O)CCl)c(C)n1-c1cccc([N+](=O)[O-])c1 | -8 | -1 | 40* | 4 | 6 | -2 | 9
CC(C)Oc1ccccc1NC(=O)CSc1nccn1C | 16 | -7 | 0 | -6 | -16 | 0 | nt
CCOc1ccc(OCc2cccc(C(=O)N/N=C/c3cccnc3)c2)cc1 | -236 | -10 | 67* | 41 | -153 | 0 | 52*
C=CCN1C(=O)c2n[nH]c(C(C)C)c2C1c1ccccc1 (configuration not stated) | nt | -6 | nt | nt | nt | nt | nt
CCOC(=O)c1cn[nH]c1NC(=S)Nc1ccc(OC)cc1 | -98 | -5 | -371 | -128 | -93 | 1 | -199
C/C(=N\NC(=O)c1ccc(C(=O)N/N=C(\C)c2ccco2)o1)c1ccco1 | 4 | 2 | 4 | -1 | -11 | -3 | nt
COc1cc(C(=O)OCC(=O)Nc2ccccc2C(=O)NC2CC2)c([N+](=O)[O-])cc1OC | 17 | -3 | 8 | 14 | -8 | 3 | nt
CCOc1ncccc1C(=O)OCC(=O)c1ccccc1 | 5 | 0 | 6 | 10 | -5 | 2 | nt
CCOC(=O)CN1C(=O)N[C@@H](c2cccc(C(F)(F)F)c2)[C@@H](C(=O)OC)[C@H]1C | -26 | -4 | -19 | -7 | -4 | 1 | nt
Nc1c(Cl)cc(C2=NCCn3c2c2ccc([N+](=O)[O-])cc2[n+]3[O-])cc1Cl | 9 | -6 | -114 | -11 | 13 | 6 | nt
CC1CN(C(=O)CCC(=O)NCCCN2CCN(Cc3ccccc3)CC2)c2cc(Cl)ccc2O1 (configuration not stated) | 16 | -5 | -35 | -1 | 42 | -1 | nt
Cc1nn(Cc2c(Cl)cccc2Cl)c(C)c1NC(=O)c1cc(C(C)C)on1 | 8 | nt | -470 | -55 | -19 | 7 | i
Cc1cc(C)cc([C@H]2C[C@]34CN(C(=O)OC(C)(C)C)S(=O)(=O)[C@H]3C[C@H]2O4)c1 | nt | -8 | nt | nt | nt | nt | nt
Cc1ccc(Sc2cc(NCCCO)c([N+](=O)[O-])c3nonc23)cc1 | -13 | -6 | 46* | -9 | -6 | 2 | 44*
CC(=O)c1ccc(N(CC(=O)NC2CCCCC2)C(=O)c2csnn2)cc1 | -36 | -5 | 10 | -4 | -7 | -2 | nt
CCOC(=O)C1(CCOc2ccccc2)CCN(Cc2cccc3c2OCO3)CC1 | 23 | -7 | -6 | -4 | 43 | -1 | nt
SMILES | NR2E3 ag-1 | GalR3 antag | 697 NFkB inh | Jurkat NFkB inh | Gli-Sufu block | NR2E3 ag-2 | 697 NFkB conf
COc1ccc(Nc2nnc(-c3ccc4c(c3)OCO4)o2)cc1 | nt | -4 | nt | nt | nt | nt | nt
CSc1ccc(C2NN=C(c3ccccc3)S2)cc1 (configuration not stated) | -132 | 4 | -263 | -102 | -47 | -3 | -279
Fc1ccc(-c2ccc3c(n2)CCCN3Cc2ccccc2C(F)(F)F)cc1 | nt | -7 | nt | nt | nt | nt | nt
O=S(=O)(c1ccc(Cl)cc1)N1CCC(O)(CN2CCN(Cc3ccccc3)CC2)CC1 | 10 | 0 | 15 | -6 | 39 | 4 | nt
Cc1ccc(Nc2nc(N)nc(CCl)n2)cc1 | -2 | 3 | -2 | -22 | -17 | 4 | nt
NC(=O)c1c(N)[nH]c(C(=O)c2ccccc2)c1-c1ccc(Br)cc1 | nt | -4 | nt | nt | nt | nt | nt
CCCCN1C(=O)N(c2nnc(C(C)(C)C)s2)C(O)C1c1ccc(C)cc1 (configuration not stated) | 13 | -3 | -22 | -4 | 0 | -1 | nt
CCN1CCN(C(CNS(=O)(=O)c2ccccc2)c2ccccc2)CC1 (configuration not stated) | -6 | -9 | 24 | 8 | 4 | -1 | nt
Cc1c(CCO)c(=O)oc2n[nH]c(-c3ccccc3)c12 | -15 | 2 | 35* | 5 | 11 | -3 | 24*
O=S(=O)(c1cnc(Cl)c(Cl)c1)N1CCCc2ccccc21 | 20 | -7 | 43* | 19 | -5 | -2 | 37*
COc1ccc2c(c1)[C@@]1(OCCC=C[C@H]1C)C(=O)N2Cc1ccc(F)cc1 | nt | -8 | nt | nt | nt | nt | nt
O=C(CCCN1C(=O)/C(=C/c2ccccc2Cl)SC1=S)NNC(=O)c1ccc(Cl)cc1Cl | -13 | -2 | 60* | 27 | 26 | -1 | 39*
O=C(N[C@H](Cc1ccccc1)C(=O)N1CCN(c2ccc(Cl)cn2)CC1)[C@H]1O[C@@H](n2ccc(=O)[nH]c2=O)[C@H](O)[C@@H]1O | nt | -6 | nt | nt | nt | nt | nt
COc1ccc(OCc2cccc(C(=O)Nc3cc(C)on3)c2)cc1 | -86 | -5 | 91* | 11 | -136 | -2 | 77*
CN1C(=O)CSc2ccc(NC(=O)N3CCN(c4ccccc4)CC3)cc21 | -22 | -5 | 36* | -11 | 19 | 2 | 31*
COc1ccc(Cn2c(C3CC3)nc3ccc(NC(C)=O)cc3c2=O)cc1 | -127 | 3 | -254 | -131 | -91 | 3 | -199
CC(Sc1nc2ccccc2[nH]1)C(=O)NC1CCCCC1C (configuration not stated) | -23 | -5 | 13 | -2 | -13 | 2 | nt
COc1ccc(N2CCN(C(=O)CS(=O)Cc3nc(-c4ccc(OC)c(OC)c4)oc3C)CC2)cc1 (configuration not stated) | -24 | -5 | 20 | 7 | -9 | 0 | nt
